Experimental data as given in ChEMBL document CHEMBL3286275, “Identification of 1-{2-[4-chloro-1'-(2,2-dimethylpropyl)-7-hydroxy-1,2-dihydrospiro[indole-3,4'-piperidine]-1-yl]phenyl}-3-{5-chloro-[1,3]thiazolo[5,4-b]pyridin-2-yl}urea, a potent, efficacious and orally bioavailable P2Y(1) antagonist as an antiplatelet agent” (Bioorg Med Chem Lett, 2014).
≈ marks a conversion by molar mass, not a printed value. Calls of active or inactive are those of the source. The rule behind the calls is not given here.

What was measured:
Liver microsome [1] = assay: Metabolic stability in human liver microsomes assessed as compound remaining; format: ADME
Outline: (§1)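 Liver microsome stability: percent of compound remaining after incubation with […] (3 µM microsomes in some cases).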

P2Y purinoceptor 1 = P2Y purinoceptor 1 (Homo sapiens, UniProt P47900); assay: Antagonist activity at P2Y1 receptor in human platelets by FLIPR assay in presence of 2-methylthio-ADP
Outline: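 Washed human platelets with endogenous P2Y1; calcium signalling read by FLIPR with reduced protein (~0.1% BSA); agonist 2-methylthio-ADP at 1 µM; IC50 given as mean ± SD.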

Platelet = assay: Inhibition of ADP-induced platelet aggregation in platelet-rich human plasma; format: functional
Outline: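 Human platelet-rich plasma; aggregation triggered by 10 µM ADP; IC50 determined.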

Liver microsome [2] = assay: Metabolic stability in rat liver microsomes assessed as compound remaining; format: ADME; outline: as §1
Oryctolagus cuniculus [3] = assay: Cardiotoxicity in rabbit assessed as increase in QTc at 10 to 30 mg/kg, iv by surface electrocardiography; format: toxicity, organism-based; design: dose 10-30 mg/kg, route intravenous; settings: in vivo
Outline: (§2)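 Anesthetized rabbits given IV doses of 3, 10 and 30 mg/kg in increasing order; plasma concentrations measured; PR, QRS and QTc intervals read by surface ECG.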

P2Y purinoceptor 12 = P2Y purinoceptor 12 (Homo sapiens, UniProt Q9H244); assay: Antagonist activity at P2Y12 receptor (unknown origin)
[4] = Half life in dog at 0.2 mg/kg, iv and 5 mg/kg, po; format: ADME, organism-based, Canis lupus familiaris; settings: in vivo
Outline: (§3)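 Dog and cynomolgus PK used the methanesulfonic acid salt at 0.2 mg/kg IV and 5 mg/kg PO; clearance, Vdss, half-life and oral bioavailability determined.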

[5] = Clearance in dog at 0.2 mg/kg, iv and 5 mg/kg, po; format: ADME, organism-based, Canis lupus familiaris; settings: in vivo; outline: as §3
Plasma [6] = assay: Plasma concentration in rabbit at 30 mg/kg, iv; format: ADME, organism-based, Oryctolagus cuniculus; design: dose 30 mg/kg, route intravenous; settings: in vivo; outline: as §2
[7] = Volume of distribution at steady state in dog at 0.2 mg/kg, iv and 5 mg/kg, po; format: ADME, organism-based, Canis lupus familiaris; settings: in vivo, read-out: Vdss; outline: as §3
[8] = Volume of distribution at steady state in cynomolgus monkey at 0.2 mg/kg, iv and 5 mg/kg, po; format: ADME, organism-based, Macaca fascicularis; settings: in vivo, read-out: Vdss; outline: as §3
[9] = Oral bioavailability in cynomolgus monkey at 5 mg/kg; format: ADME, organism-based, Macaca fascicularis; settings: in vivo; outline: as §3
Rattus norvegicus [10] = assay: Toxicity in rat assessed as prolongation of cuticle bleeding time at 10 mg/kg, po relative to control; format: organism-based; design: dose 10 mg/kg, route oral; settings: in vivo
Outline: (§4)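 Pentobarbital-anesthetized rats dosed by oral gavage 1 h before bleeding-time induction. Vehicle was 1 ml/kg of 10% N,N-dimethylacetamide/90% dextrose 5% water, and compound was given at 0.3, 1, 3 and 10 mg/kg. Cuticle and mesenteric bleeding times were measured and expressed as fold prolongation relative to vehicle. Group sizes were indicated per group.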

Rattus norvegicus [11] = assay: Antithrombotic activity in po dosed pentobarbital anesthetized rat assessed as reduction in FeCl2-induced thrombus weight administered 1 hr prior to FeCl2 challenge
Blood [12] = assay: Drug uptake in rat blood at 3 mg/kg, po; format: ADME, organism-based; design: dose 3 mg/kg, route oral; settings: in vivo, read-out: Drug uptake
[13] = Oral bioavailability in dog at 5 mg/kg; format: ADME, organism-based, Canis lupus familiaris; settings: in vivo; outline: as §3
[14] = Aqueous solubility of the compound at pH 3.9; format: physicochemical; settings: aqueous medium, read-out: Activity
Outline: (§5)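 Aqueous solubility taken on crystalline material: free base at pH 6.5, mono-methanesulfonic acid salt at pH 3.9.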

[15] = Clearance in cynomolgus monkey at 0.2 mg/kg, iv and 5 mg/kg, po; format: ADME, organism-based, Macaca fascicularis; settings: in vivo; outline: as §3
Rattus norvegicus [16] = assay: Antithrombotic activity in pentobarbital anesthetized rat assessed as preservation of blood flow at 10 mg/kg, po administered 1 hr prior to FeCl2 challenge; format: functional, organism-based; design: dose 10 mg/kg
Outline: (§6)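 Pentobarbital-anesthetized rats; vehicle (1 ml/kg of 10% N,N-dimethylacetamide/90% dextrose 5% water) or 0.3, 1, 3, 10 mg/kg by oral gavage 1 h before FeCl2-induced carotid thrombosis or cuticle/mesenteric bleeding time. End points were thrombus weight and blood flow. Blood was drawn at the end of the thrombosis protocol for ex vivo aggregation. ID50 values derived; SEM reported.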

P2X purinoceptor 1 = biological target: T1, P2X purinoceptor 1 (Homo sapiens, UniProt P51575); assay: Antagonist activity at P2X1 receptor (unknown origin) by FLIPR assay
T1 sequence (P51575 whole entry): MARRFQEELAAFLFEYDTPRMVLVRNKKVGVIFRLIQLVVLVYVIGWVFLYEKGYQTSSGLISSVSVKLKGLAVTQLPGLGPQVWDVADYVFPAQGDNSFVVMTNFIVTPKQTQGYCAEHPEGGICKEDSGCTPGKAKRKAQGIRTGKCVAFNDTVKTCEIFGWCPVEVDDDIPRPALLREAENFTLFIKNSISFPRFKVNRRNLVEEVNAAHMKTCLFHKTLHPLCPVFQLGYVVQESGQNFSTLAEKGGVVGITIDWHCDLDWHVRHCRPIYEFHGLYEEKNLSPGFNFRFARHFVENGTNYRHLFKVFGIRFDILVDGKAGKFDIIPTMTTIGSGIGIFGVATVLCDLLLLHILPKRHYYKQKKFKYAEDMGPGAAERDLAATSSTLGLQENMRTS

[17] = Plasma protein binding in rat; format: ADME, cell-free; settings: read-out: PPB (converted)
hERG (KCNH2) = hERG (KCNH2) (Homo sapiens, UniProt Q12809); assay: Inhibition of human ERG channel at 1 uM by patch clamp technique
Outline: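 hERG current measured in vitro by patch clamp at 1 µM.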

Rattus norvegicus [18] = assay: Antithrombotic activity in pentobarbital anesthetized rat assessed as reduction in FeCl2-induced thrombus weight at 10 mg/kg, po administered 1 hr prior to FeCl2 challenge; format: functional; design: scale not given: the % may be the effect or the level left; outline: as §6
[19] = Aqueous solubility of the compound at pH 6.5; format: physicochemical; settings: aqueous medium; outline: as §5
[20] = Half life in cynomolgus monkey at 0.2 mg/kg, iv and 5 mg/kg, po; format: ADME, organism-based, Macaca fascicularis; settings: in vivo; outline: as §3
Rattus norvegicus [21] = assay: Antithrombotic activity in po dosed pentobarbital anesthetized rat assessed as maintainance of blood flow administered 1 hr prior to FeCl2 challenge; format: functional, organism-based; outline: as §6
Rattus norvegicus [22] = assay: Antiplatelet activity in pentobarbital anesthetized rat assessed as reduction in platelet aggregation at 10 mg/kg, po; format: functional; design: scale not given: the % may be the effect or the level left; outline: as §6
Plasma [23] = assay: Plasma concentration in rabbit at 3 mg/kg, iv; format: ADME, organism-based, Oryctolagus cuniculus; design: dose 3 mg/kg, route intravenous; settings: in vivo; outline: as §2
Rattus norvegicus [24] = assay: Toxicity in po dosed pentobarbital anesthetized rat assessed as prolongation of bleeding time measured after 1 hr; format: organism-based; settings: in vivo; outline: as §6
Oryctolagus cuniculus [25] = assay: Cardiotoxicity in rabbit assessed as PR interval at 3 to 30 mg/kg, iv by surface electrocardiography; format: toxicity, organism-based; design: dose 3-30 mg/kg, route intravenous; settings: in vivo; outline: as §2
Plasma [26] = assay: Plasma concentration in rabbit at 10 mg/kg, iv; format: ADME, organism-based, Oryctolagus cuniculus; design: dose 10 mg/kg, route intravenous; settings: in vivo; outline: as §2
P2Y purinoceptor 2 = P2Y purinoceptor 2 (Homo sapiens, UniProt P41231); assay: Antagonist activity at P2Y2 receptor (unknown origin)
Blood [27] = assay: Drug uptake in rat blood at 0.3 mg/kg, po; format: ADME, organism-based; design: dose 0.3 mg/kg, route oral; settings: in vivo, read-out: Drug uptake
Rattus norvegicus [28] = assay: Ex vivo inhibition of platelet aggregation in po dosed pentobarbital anesthetized rat administered 1 hr prior to FeCl2 challenge; format: functional; outline: as §6
Rattus norvegicus [29] = assay: Toxicity in rat assessed as prolongation of mesentric bleeding time at 10 mg/kg, po relative to control; format: organism-based; design: dose 10 mg/kg, route oral; settings: in vivo; outline: as §4
Oryctolagus cuniculus [30] = assay: Cardiotoxicity in rabbit assessed as QRS interval at 3 to 30 mg/kg, iv by surface electrocardiography; format: toxicity, organism-based; design: dose 3-30 mg/kg, route intravenous; settings: in vivo; outline: as §2
[31] = Plasma protein binding in human; format: ADME, cell-free; settings: read-out: PPB (converted)
Blood [32] = assay: Drug uptake in rat blood at 1 mg/kg, po; format: ADME, organism-based; design: dose 1 mg/kg, route oral; settings: in vivo, read-out: Drug uptake
[33] = Plasma protein binding in rabbit; format: ADME, cell-free, Oryctolagus cuniculus; settings: read-out: PPB (converted)
Blood [34] = assay: Drug uptake in rat blood at 10 mg/kg, po; format: ADME, organism-based; design: dose 10 mg/kg, route oral; settings: in vivo, read-out: Drug uptake

Sequence of P2Y purinoceptor 1 (P47900 whole entry): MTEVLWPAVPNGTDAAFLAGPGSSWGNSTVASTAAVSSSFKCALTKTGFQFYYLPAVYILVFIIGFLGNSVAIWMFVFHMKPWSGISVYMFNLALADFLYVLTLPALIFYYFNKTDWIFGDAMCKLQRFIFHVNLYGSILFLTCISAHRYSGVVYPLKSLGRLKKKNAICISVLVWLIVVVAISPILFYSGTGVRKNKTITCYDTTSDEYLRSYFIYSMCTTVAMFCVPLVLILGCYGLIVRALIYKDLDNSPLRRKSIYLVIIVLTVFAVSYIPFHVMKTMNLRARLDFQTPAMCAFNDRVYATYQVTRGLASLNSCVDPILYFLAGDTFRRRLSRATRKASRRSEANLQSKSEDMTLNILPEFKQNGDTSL
Sequence of P2Y purinoceptor 12 (Q9H244 whole entry): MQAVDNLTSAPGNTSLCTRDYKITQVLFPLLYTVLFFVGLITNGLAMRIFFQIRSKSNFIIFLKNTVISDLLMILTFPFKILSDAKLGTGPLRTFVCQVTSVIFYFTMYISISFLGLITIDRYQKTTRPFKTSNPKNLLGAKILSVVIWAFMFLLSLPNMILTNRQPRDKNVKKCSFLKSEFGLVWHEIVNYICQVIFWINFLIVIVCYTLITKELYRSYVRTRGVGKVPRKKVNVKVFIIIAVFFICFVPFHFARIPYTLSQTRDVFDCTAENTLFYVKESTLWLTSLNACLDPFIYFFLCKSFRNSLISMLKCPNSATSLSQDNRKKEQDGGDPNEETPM
Sequence of P2Y purinoceptor 2 (P41231 whole entry): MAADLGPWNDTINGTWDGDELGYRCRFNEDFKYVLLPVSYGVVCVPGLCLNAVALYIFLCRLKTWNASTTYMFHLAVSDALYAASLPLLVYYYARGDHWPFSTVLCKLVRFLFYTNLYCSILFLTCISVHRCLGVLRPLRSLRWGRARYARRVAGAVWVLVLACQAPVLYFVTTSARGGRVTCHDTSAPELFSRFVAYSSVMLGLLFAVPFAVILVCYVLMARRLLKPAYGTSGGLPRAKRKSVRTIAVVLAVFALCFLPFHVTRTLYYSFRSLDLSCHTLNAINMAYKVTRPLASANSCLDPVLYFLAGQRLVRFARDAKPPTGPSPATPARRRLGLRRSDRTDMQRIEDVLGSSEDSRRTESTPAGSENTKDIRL
Sequence of hERG (KCNH2) (Q12809 whole entry): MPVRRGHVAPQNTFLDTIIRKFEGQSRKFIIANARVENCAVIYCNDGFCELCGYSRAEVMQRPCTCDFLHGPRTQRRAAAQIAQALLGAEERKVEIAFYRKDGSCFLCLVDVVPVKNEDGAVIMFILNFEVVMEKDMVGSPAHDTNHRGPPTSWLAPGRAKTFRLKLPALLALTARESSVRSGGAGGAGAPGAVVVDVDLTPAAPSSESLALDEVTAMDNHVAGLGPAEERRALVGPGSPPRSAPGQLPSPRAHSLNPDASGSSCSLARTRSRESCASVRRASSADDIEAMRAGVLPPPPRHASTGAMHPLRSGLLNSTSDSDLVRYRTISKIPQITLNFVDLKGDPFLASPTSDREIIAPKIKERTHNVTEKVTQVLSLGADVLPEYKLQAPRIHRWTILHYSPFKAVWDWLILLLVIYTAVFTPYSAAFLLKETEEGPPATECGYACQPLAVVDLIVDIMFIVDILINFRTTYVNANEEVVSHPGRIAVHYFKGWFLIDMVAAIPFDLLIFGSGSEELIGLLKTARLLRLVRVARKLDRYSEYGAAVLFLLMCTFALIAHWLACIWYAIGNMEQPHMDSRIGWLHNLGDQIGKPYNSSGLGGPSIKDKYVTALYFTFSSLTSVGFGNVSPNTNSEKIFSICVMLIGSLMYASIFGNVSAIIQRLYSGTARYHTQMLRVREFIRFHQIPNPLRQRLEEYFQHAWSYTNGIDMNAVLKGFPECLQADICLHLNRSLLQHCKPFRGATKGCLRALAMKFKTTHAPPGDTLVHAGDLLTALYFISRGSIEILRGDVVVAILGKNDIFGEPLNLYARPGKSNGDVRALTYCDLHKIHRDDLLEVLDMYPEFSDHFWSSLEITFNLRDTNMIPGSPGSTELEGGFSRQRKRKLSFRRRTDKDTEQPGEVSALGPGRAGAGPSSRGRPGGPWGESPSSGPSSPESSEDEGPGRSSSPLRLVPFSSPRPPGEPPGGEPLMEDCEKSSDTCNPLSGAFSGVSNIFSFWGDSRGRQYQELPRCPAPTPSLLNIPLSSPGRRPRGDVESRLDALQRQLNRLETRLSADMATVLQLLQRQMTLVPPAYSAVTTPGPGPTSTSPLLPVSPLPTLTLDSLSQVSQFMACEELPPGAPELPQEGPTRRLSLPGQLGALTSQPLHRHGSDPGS

## CC(C)(C)CN1CCC2(CC1)CN(c1ccccc1NC(=O)Nc1ccc(OC(F)(F)F)cc1)c1c(O)ccc(F)c12
Liver microsome [1]
  Stability: 78%
P2Y purinoceptor 1
  IC50: 0.37 nM
Platelet
  IC50: 920 nM
Liver microsome [2]
  Stability: 70%

## CC(C)(C)CN1CCC2(CC1)CN(c1ccccc1NC(=O)Nc1ccc(OC(F)(F)F)cc1)c1c(O)ccc(C(F)(F)F)c12
Liver microsome [1]
  Stability: 100%
P2Y purinoceptor 1
  IC50: 0.14 nM
Platelet
  IC50: 130 nM
Liver microsome [2]
  Stability: 98%

## CC(C)(C)CN1CCC2(CC1)CN(c1ccccc1NC(=O)Nc1ccc(OC(F)(F)F)cc1)c1cc(O)ccc12
P2Y purinoceptor 1
  IC50: 4.6 nM

## CN(C)S(=O)(=O)c1ccc(O)c2c1C1(CCN(CC(C)(C)C)CC1)CN2c1ccccc1NC(=O)Nc1ccc(OC(F)(F)F)cc1
Liver microsome [1]
  Stability: 21%
P2Y purinoceptor 1
  IC50: 0.13 nM
Platelet
  IC50: 420 nM
Liver microsome [2]
  Stability: 75%

## CC(C)(C)CN1CCC2(CC1)CN(c1ccccc1NC(=O)Nc1csc(Cl)n1)c1c(O)ccc(Cl)c12
Liver microsome [1]
  Stability: 87%
P2Y purinoceptor 1
  IC50: 0.03 nM
Platelet
  IC50: 170 nM
Liver microsome [2]
  Stability: 66%

## CC(C)(C)CN1CCC2(CC1)CN(c1ccccc1NC(=O)Nc1nc3ccc(Cl)nc3s1)c1c(O)ccc(Cl)c12
Oryctolagus cuniculus [3]
  Activity: Non-toxic
P2Y purinoceptor 12
  IC50: > 10000 nM
[4]
  half-life: 9.4 h
Liver microsome [1]
  Stability: 94%
[5]
  clearance: 4 mL/min/kg
Plasma [6]
  concentration: 158000 nM
[7]
  Vd: 2.5 L/kg
[8]
  Vd: 3.3 L/kg
[9]
  bioavailability: 22%
P2Y purinoceptor 1
  IC50: 0.12 nM
Rattus norvegicus [10]
  fold change (FC): 2.5
Rattus norvegicus [11]
  IC50: 130 nM
Rattus norvegicus [11]; po, read-out: ID50
  ED50: 7.3 mg/kg
Blood [12]
  concentration: 81 nM
[13]
  bioavailability: 27%
[14]
  solubility: 680 µg/mL (≈ 1110 µM)
[15]
  clearance: 7.7 mL/min/kg
Rattus norvegicus [16]
  Activity: Active
P2X purinoceptor 1
  IC50: 180 nM
[17]
  fraction unbound: 0.002
hERG (KCNH2)
  inhibition at 1 µM: 96%
Platelet
  IC50: 130 nM
Rattus norvegicus [18]
  Activity: 66%
[19]
  solubility: < 1 µg/mL
[20]
  half-life: 8.2 h
Rattus norvegicus [21]
  Activity: Dose-dependent effect
Rattus norvegicus [22]
  Activity: 74%
Plasma [23]
  concentration: 24000 nM
Rattus norvegicus [24]
  Activity: Dose-dependent effect
Oryctolagus cuniculus [25]
  Activity: Non-toxic
Plasma [26]
  concentration: 62000 nM
P2Y purinoceptor 2
  IC50: > 10000 nM
Blood [27]
  concentration: 7 nM
Liver microsome [2]
  Stability: 93%
Rattus norvegicus [28]
  Activity: Dose-dependent effect
Rattus norvegicus [28]; read-out: ID50 (the source's name)
  ED50: 6.6 mg/kg
Rattus norvegicus [29]
  fold change (FC): 2.2
Oryctolagus cuniculus [30]
  Activity: Non-toxic
[31]
  fraction unbound: 0.007
Blood [32]
  concentration: 39 nM
[33]
  fraction unbound: 0.007
Blood [34]
  concentration: 240 nM

## COC(=O)c1ccc(O)c2c1C1(CCN(CC(C)(C)C)CC1)CN2c1ccccc1NC(=O)Nc1ccc(OC(F)(F)F)cc1
Liver microsome [1]
  Stability: 48%
P2Y purinoceptor 1
  IC50: 0.15 nM
Platelet
  IC50: 700 nM
Liver microsome [2]
  Stability: 57%

## CC(C)(C)CN1CCC2(CC1)CN(c1ccccc1NC(=O)Nc1nc3ccc(Cl)cc3s1)c1c(O)ccc(Cl)c12
Liver microsome [1]
  Stability: 96%
P2Y purinoceptor 1
  IC50: 0.17 nM
Platelet
  IC50: 320 nM
Liver microsome [2]
  Stability: 93%
